Source: ChEMBL document CHEMBL2163266, “3,3'-Disubstituted bipolar biphenyls as inhibitors of nuclear receptor coactivator binding” (Bioorg Med Chem Lett, 2012)
Active and inactive are the calls of the source. The calls are words filed in the database; no cut-off is given here.

Experiments:
HepG2 = test: Cytotoxicity against human HepG2 cells expressing ERalpha co-activator binding domain at >50 uM; assay type: cell-based
[1] = target: T1, Estrogen receptor (Homo sapiens) (UniProt P03372); test: Agonist activity at ERalpha co-activator binding domain expressed in human HepG2 cells assessed as […] LXXLL2 binding measured as […] activity at <20 uM; assay type: cell-based
T1 sequence (whole entry): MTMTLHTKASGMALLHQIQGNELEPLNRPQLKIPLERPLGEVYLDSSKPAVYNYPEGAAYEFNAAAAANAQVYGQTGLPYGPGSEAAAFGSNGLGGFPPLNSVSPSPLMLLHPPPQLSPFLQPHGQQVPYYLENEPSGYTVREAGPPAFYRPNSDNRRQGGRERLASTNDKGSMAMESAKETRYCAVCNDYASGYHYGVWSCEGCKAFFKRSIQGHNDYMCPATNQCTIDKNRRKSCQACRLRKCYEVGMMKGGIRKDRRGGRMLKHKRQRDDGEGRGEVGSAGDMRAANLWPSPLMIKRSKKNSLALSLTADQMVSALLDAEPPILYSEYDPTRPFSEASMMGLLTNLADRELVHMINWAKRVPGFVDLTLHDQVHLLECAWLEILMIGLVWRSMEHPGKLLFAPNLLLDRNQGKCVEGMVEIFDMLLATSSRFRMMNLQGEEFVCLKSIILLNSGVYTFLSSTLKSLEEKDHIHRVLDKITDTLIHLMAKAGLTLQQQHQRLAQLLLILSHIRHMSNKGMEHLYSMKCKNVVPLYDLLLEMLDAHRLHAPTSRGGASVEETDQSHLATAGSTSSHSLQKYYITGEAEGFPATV
Method in brief: (§1)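 HepG2 cells co-transfected with VP16-ERα, pM-GRIP1-LXXLL2, the 5xGal4-Luc3 reporter and a pCMV-β-gal normalization control. Serial twofold dilutions given with or without 1 nM estradiol, 40 h, then reporter read. Scored as >50% increase or decrease in reporter activity within concentration bands (<20, 20–50, >50 µM); <20% change scored 0.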

CV-1 = test: Cytotoxicity against african green monkey CV1 cells at >50 uM; assay type: cell-based; conditions: chlorocebus aethiops
[2] = target: T1, Estrogen receptor (Homo sapiens); test: Antagonist activity at ERalpha co-activator binding domain expressed in human HepG2 cells assessed as inhibition of E2-induced […] LXXLL2 binding measured as decrease in […] activity after 40 hrs by luciferase reporter gene assay; assay type: cell-based; design: concentration or dose not given beside the values; method in brief: as §1
[3] = target: T1, Estrogen receptor (Homo sapiens); test: Antagonist activity at ERalpha in human MCF7 cells assessed as reduction in E2-induced PS2 expression at 20 uM incubated for 2 hrs prior to E2-induction measured after 14 hrs by qPCR analysis; assay type: functional, cell-based; design: scale not given: the % may be the effect or the level left
Method in brief: (§2)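 MCF-7 (ER+) cells pretreated 2 h with 20 µM compound, then exposed to vehicle or estradiol for 14 h before target gene expression was measured.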

[4] = target: T1, Estrogen receptor (Homo sapiens); test: Antagonist activity at ERalpha co-activator binding domain in human Hec1 cells assessed as inhibition of co-activator binding by reporter gene assay; assay type: cell-based
MCF7 [5] = test: Effect on E2-induced IDH3A expression in human MCF7 cells at 20 uM incubated for 2 hrs measured after 14 hrs by qPCR analysis; assay type: functional, cell-based; method in brief: as §2
[6] = target: T1, Estrogen receptor (Homo sapiens); test: Agonist activity at ERalpha in human MCF7 cells assessed as increase in PS2 expression at 20 uM incubated for 2 hrs measured after 14 hrs by qPCR analysis relative to E2; assay type: functional, cell-based; method in brief: as §2
MCF7 [7] = test: Effect on IDH3A expression in human MCF7 cells at 20 uM incubated for 2 hrs measured after 14 hrs by qPCR analysis relative to E2; assay type: functional, cell-based; method in brief: as §2
[8] = target: T1, Estrogen receptor (Homo sapiens); test: Agonist activity at ERalpha in human MCF7 cells assessed as increase in PR expression at 20 uM incubated for 2 hrs measured after 14 hrs by qPCR analysis relative to E2; assay type: functional, cell-based; method in brief: as §2
[9] = target: T1, Estrogen receptor (Homo sapiens); test: Agonist activity at ERalpha in human MCF7 cells assessed as increase in SDF1 expression at 20 uM incubated for 2 hrs measured after 14 hrs by qPCR analysis relative to E2; assay type: functional, cell-based; method in brief: as §2
[10] = target: T1, Estrogen receptor (Homo sapiens); test: Antagonist activity at ERalpha in human MCF7 cells assessed as reduction in E2-induced PR expression at 20 uM incubated for 2 hrs prior to E2-induction measured after 14 hrs by qPCR analysis; assay type: functional, cell-based; design: scale not given: the % may be the effect or the level left; method in brief: as §2
[11] = target: T1, Estrogen receptor (Homo sapiens); test: Binding affinity to ERalpha co-activator binding domain by TR-FRET assay
[12] = target: T1, Estrogen receptor (Homo sapiens); test: Antagonist activity at ERalpha in human MCF7 cells assessed as reduction in E2-induced SDF1 expression at 20 uM incubated for 2 hrs prior to E2-induction measured after 14 hrs by qPCR analysis; assay type: functional, cell-based; design: scale not given: the % may be the effect or the level left; method in brief: as §2
[13] = target: T1, Estrogen receptor (Homo sapiens); test: Activity at ERalpha in human MCF7 cells assessed as increase in E2-induced PR expression at 20 uM incubated for 2 hrs prior to E2-induction measured after 14 hrs by qPCR analysis; assay type: cell-based; method in brief: as §2
[14] = target: T1, Estrogen receptor (Homo sapiens); test: Activity at ERalpha in human MCF7 cells assessed as increase in E2-induced PS2 expression at 20 uM incubated for 2 hrs prior to E2-induction measured after 14 hrs by qPCR analysis; assay type: cell-based; method in brief: as §2
[15] = target: T1, Estrogen receptor (Homo sapiens); test: Antagonist activity at ERalpha co-activator binding domain expressed in human HepG2 cells assessed as inhibition of E2-induced […] LXXLL2 binding measured as decrease in […] activity at 20 to 50 uM after 40 hrs by luciferase reporter gene assay; assay type: cell-based; method in brief: as §1

| Compound | Activity [2] [%] | inhibition [4] | Activity [6] | Activity [8] | Activity [9] | Activity [11] | Activity [12] [%] | Activity (CV-1) | Activity (MCF7 [5]) | Activity (MCF7 [7]) | further results |
| --- | --- | --- | --- | --- | --- | --- | --- | --- | --- | --- | --- |
| CCOC(=O)COc1ccc(-c2ccc(OCCN(C)C)c(C(C)CC)c2)cc1C(C)CC (stereo unspecified) |  |  |  |  |  |  |  | Toxic |  |  | Activity (HepG2): Toxic; Activity [1]: > 50% |
| CCC(C)c1cc(-c2ccc(OCC(=O)O)c(C(C)CC)c2)ccc1OCCN(C)C (stereo unspecified) |  | Active | inactive | inactive | inactive | Active | > 20 |  | inactive | inactive | Activity [3]: > 20%; Activity [10]: > 20% |
| CCOC(=O)COc1ccc(-c2ccc(OCCN(C)C)c(C(C)C)c2)cc1C(C)C | < 20 |  |  |  |  |  |  |  |  |  |  |
| CCOC(=O)COc1ccc(-c2ccc(O)c(C(C)CC)c2)cc1C(C)CC (stereo unspecified) |  |  |  |  |  |  |  | Toxic |  |  | inhibition [15]: > 50% |
| CN(C)CCOc1ccc(-c2ccc(OCC(=O)O)cc2)cc1 | < 20 | Active | > 20% | > 20% | > 20% | Active | > 20 |  | inactive | inactive | Activity [3]: inactive; Activity [10]: > 20% |
| CN(C)CCOc1ccc(-c2ccc(OCC(=O)O)c(Cc3ccccc3)c2)cc1Cc1ccccc1 |  | Active | inactive | inactive | inactive | Active | > 20 |  | inactive | inactive | Activity [3]: inactive; inhibition [15]: > 50%; Activity [10]: > 20% |
| CC(C)c1cc(-c2ccc(OCC(=O)O)c(C(C)C)c2)ccc1OCCN(C)C | < 20 | Active | inactive | inactive | inactive | Active | > 20 |  | inactive | inactive | Activity [3]: inactive; Activity [10]: > 20% |
| CCOC(=O)COc1ccc(-c2ccc(O)c(C(C)C)c2)cc1C(C)C |  |  |  |  |  |  |  | Toxic |  |  | inhibition [15]: > 50% |
| CCOC(=O)COc1ccc(-c2ccc(OCCN(C)C)c(Cc3ccccc3)c2)cc1Cc1ccccc1 |  |  |  |  |  |  |  | Toxic |  |  |  |
| CCOC(=O)COc1ccc(-c2ccc(OCCN(C)C)cc2)cc1 | < 20 |  |  |  |  |  |  |  |  |  | Activity [1]: > 50% |

Now from value to molecule, other results behind:

| Activity [2] [%] | inhibition [4] | Activity [6] | Activity [8] | Activity [9] | Activity [11] | Activity [12] [%] | Compound | Activity (CV-1) | Activity (MCF7 [5]) | Activity (MCF7 [7]) | further results |
| --- | --- | --- | --- | --- | --- | --- | --- | --- | --- | --- | --- |
| < 20 |  |  |  |  |  |  | CCOC(=O)COc1ccc(-c2ccc(O)c(C(C)(C)C)c2)cc1C(C)(C)C |  |  |  | Activity [1]: > 50% |
| < 20 |  |  |  |  |  |  | CCOC(=O)COc1ccc(-c2ccc(OCCN(C)C)c(C(C)(C)C)c2)cc1C(C)(C)C | Toxic |  |  |  |
| < 20 |  |  |  |  |  |  | CCOC(=O)COc1ccc(-c2ccc(O)c(Cc3ccccc3)c2)cc1Cc1ccccc1 |  |  |  |  |
|  | Active | > 20% | > 20% | > 20% | Active | > 20 | CN(C)CCOc1ccc(-c2ccc(OCC(=O)O)c(C(C)(C)C)c2)cc1C(C)(C)C |  | inactive | inactive | Activity [13]: > 20%; Activity [14]: > 20% |
| < 20 |  |  |  |  |  |  | CCOC(=O)COc1ccc(-c2ccc(O)cc2)cc1 |  |  |  | Activity [1]: > 50% |
